Consider 16 compounds from ChEMBL document CHEMBL4480406, “Discovery of an SSTR2-Targeting Maytansinoid Conjugate (PEN-221) with Potent Activity in Vitro and in Vivo” (J Med Chem, 2019).

SMILES strings stand for the structures. Where a SMILES comes first, the peptide text is derived from it. [ ]: non-standard residue; d: D form. The star is where a group is joined. Dolaproine = CO[C@@H]([C@@H]1CCCN1)[C@@H](C)C(=O)O; Dil = CC[C@H](C)[C@H](NC)[C@@H](CC(=O)O)OC; X1 = C[C@@H](N*)[C@@H](O)c1ccccc1; NMeV = CN[C@H](C(=O)O)C(C)C

Data set [1] can be described thus: Drug uptake in tumor of CrTac:NCr-Foxn1nu mouse xenografted with human NCI-H69 cells assessed as DM1 level at 1 mg/kg, iv measured after 24 hrs by LC-MS/MS analysis relative to DM1 alone. The class given is ADME, organism-based, Neoplasm. Particulars: in vivo; call rule not given here. In a few lines:
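NCI-H69 subcutaneous tumors of 250-600 mm3 in nude mice, groups of 3, dosed i.v. Free DM1 was given in 10% propylene glycol/WFI, conjugates in 10% propylene glycol/5 mM citrate pH 4. Tumors were excised at 24 h and homogenized 1:4 (w/v) in 0.1 M ammonium bicarbonate pH 8.0. Homogenate was reduced with TCEP in acetonitrile (15 min, 37 °C), capped with 0.2 M NEM (15 min, 37 °C), and DM1-NEM quantified by LC-MS/MS against standards in blank tumor homogenate. Values were normalized to DM1 dose.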

Data set [2] relates to NCI-H524. The experiment in a line: Cytotoxicity in human NCI-H524 cells pre-incubated for 2 hrs followed by compound wash out and subsequently incubated for 70 hrs by Cell Titer Glo assay. Format: functional, cell-based. In a few lines:
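Cells were then spun, washed with fresh medium, resuspended and grown a further 70 h. Proliferation was read by CellTiter-Glo luminescence, and % inhibition calculated relative to vehicle. IC50 came from a four-parameter nonlinear fit.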

Data set [3] addresses Somatostatin receptor type 2 (Homo sapiens, UniProt P30874). The data set can be described thus: Displacement of [125I]somatostatin from human SSTR2 expressed in CHO-K1 cell membranes after 240 mins. In a few lines:
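Membranes from CHO-K1 cells stably expressing human SSTR2, prepared in modified HEPES pH 7.4. Nonspecific binding was defined with 1 µM somatostatin. Bound ligand was measured by filtration, 3 washes and counting. Six test concentrations were run, top 10 nM, in five-fold dilutions.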

The subject of data set [4] is NCI-H524. The experiment in a line: Cytotoxicity in human NCI-H524 cells pre-incubated for 2 hrs in presence of 100 uM octreotide followed by compound wash out and subsequently incubated for 70 hrs by Cell Titer Glo assay. Format: functional, cell-based. A digest of the protocol:
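Octreotide receptor-blockade variant: NCI-H524 cells (5,000/well) were pretreated with octreotide acetate for 30 min, then given compound for 2 h in a ten-point three-fold series.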

Chain of Somatostatin receptor type 2 (P30874 whole entry): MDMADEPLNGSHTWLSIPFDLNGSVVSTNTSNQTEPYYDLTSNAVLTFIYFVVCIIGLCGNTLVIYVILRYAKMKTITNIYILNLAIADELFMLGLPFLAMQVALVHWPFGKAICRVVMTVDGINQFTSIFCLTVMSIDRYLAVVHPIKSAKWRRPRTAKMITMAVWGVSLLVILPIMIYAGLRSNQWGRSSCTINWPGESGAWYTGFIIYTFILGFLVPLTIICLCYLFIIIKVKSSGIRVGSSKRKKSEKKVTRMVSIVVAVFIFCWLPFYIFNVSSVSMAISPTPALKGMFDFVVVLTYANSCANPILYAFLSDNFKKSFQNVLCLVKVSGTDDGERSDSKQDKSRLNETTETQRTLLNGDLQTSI

Turning to `COc1cc2cc(c1Cl)N(C)C(=O)C[C@H](OC(=O)[C@H](C)N(C)C(=O)CCSSCCOc1ccc(C[C@@H](N)C(=O)N[C@H]3CSSC[C@@H](C(=O)N[C@H](C(=O)O)[C@@H](C)O)NC(=O)[C@H]([C@@H](C)O)NC(=O)[C@H](CCCCN)NC(=O)[C@@H](Cc4c[nH]c5ccccc45)NC(=O)[C@H](Cc4ccc(O)cc4)NC3=O)cc1)[C@@]1(C)O[C@H]1[C@H](C)[C@@H]1C[C@@](O)(NC(=O)O1)[C@H](OC)/C=C/C=C(\C)C2`, in data set [1], the Drug uptake result is listed as “Active”. The IC50 was determined as 15 nM in the data set on NCI-H524 [2] and 198 nM with NCI-H524 [4]. Further, the Ki in data set [3] is 0.015 nM.
`CC[C@H](C)[C@@H]([C@@H](CC(=O)N1CCC[C@H]1[C@H](OC)[C@@H](C)C(=O)N[C@H](C)[C@@H](O)c1ccccc1)OC)N(C)C(=O)[C@@H](NC(=O)[C@@H](NC)C(C)C)C(C)C` (H-[NMeV]V[Dil][Dolaproine]-X1): half-maximal inhibition with NCI-H524 [2] (IC50) required 3.7 nM.
Regarding `CO[C@H]1C(=O)[C@]2(C)[C@@H](OC)C[C@H]3OC[C@@]3(OC(C)=O)[C@H]2[C@H](OC(=O)c2ccccc2)[C@]2(O)C[C@H](OC(=O)[C@H](OC(=O)OCCSSCCCN[C@H](Cc3ccccc3)C(=O)N[C@H]3CSSC[C@@H](C(=O)N[C@H](CO)[C@@H](C)O)NC(=O)[C@H]([C@@H](C)O)NC(=O)[C@H](CCCCN)NC(=O)[C@@H](Cc4c[nH]c5ccccc45)NC(=O)[C@H](Cc4ccccc4)NC3=O)[C@@H](NC(=O)OC(C)(C)C)c3ccccc3)C(C)=C1C2(C)C`, the values for the IC50 with NCI-H524 [2] and in the data set with NCI-H524 [4] were 150 nM and 157 nM, respectively. Moreover, in data set [3], the affinity, expressed as Ki, was 0.77 nM.
The like results for `COc1cc2cc(c1Cl)N(C)C(=O)C[C@H](OC(=O)[C@H](C)N(C)C(=O)CCSC1CC(=O)N(CCCNC(=O)CNC(=O)[C@H](CC(C)C)NC(=O)[C@H](Cc3ccccc3)NC(=O)CNC(=O)CCCCCN3C(=O)CC(SCCCN[C@H](Cc4ccccc4)C(=O)N[C@H]4CSSC[C@@H](C(=O)N[C@H](CO)[C@@H](C)O)NC(=O)[C@H]([C@@H](C)O)NC(=O)[C@H](CCCCN)NC(=O)[C@@H](Cc5c[nH]c6ccccc56)NC(=O)[C@H](Cc5ccccc5)NC4=O)C3=O)C1=O)[C@@]1(C)O[C@H]1[C@H](C)[C@@H]1C[C@@](O)(NC(=O)O1)[C@H](OC)/C=C/C=C(\C)C2` (stereo partly drawn) were, in that order, 75 nM, 202 nM and 0.14 nM.
In the case of `COc1cc2cc(c1Cl)N(C)C(=O)C[C@H](OC(=O)[C@H](C)N(C)C(=O)CCC(C)(C)SSC[C@H](NC(=O)[C@@H]1CSSC[C@H](NC(=O)[C@H](N)Cc3ccccc3)C(=O)N[C@@H](Cc3ccc(O)cc3)C(=O)N[C@H](Cc3c[nH]c4ccccc34)C(=O)N[C@@H](CCCCN)C(=O)N[C@@H]([C@@H](C)O)C(=O)N1)C(N)=O)[C@@]1(C)O[C@H]1[C@H](C)[C@@H]1C[C@@](O)(NC(=O)O1)[C@H](OC)/C=C/C=C(\C)C2`, the IC50 with NCI-H524 [2] was determined as 27 nM; in the data set with NCI-H524 [4], 581 nM. In data set [3], this compound returned an inhibition constant (Ki) of 0.075 nM.
Turning to `COc1cc2cc(c1Cl)N(C)C(=O)C[C@H](OC(=O)[C@H](C)N(C)C(=O)CCSSCCCN[C@H](Cc1ccccc1)C(=O)N[C@H]1CSSC[C@@H](C(=O)N[C@H](C(=O)O)[C@@H](C)O)NC(=O)[C@H]([C@@H](C)O)NC(=O)[C@H](CCCCN)NC(=O)[C@@H](Cc3c[nH]c4ccccc34)NC(=O)[C@H](Cc3ccc(O)cc3)NC1=O)[C@@]1(C)O[C@H]1[C@H](C)[C@@H]1C[C@@](O)(NC(=O)O1)[C@H](OC)/C=C/C=C(\C)C2`, in data set [1], the Drug uptake entry is reported as “Active”. The half-maximal inhibitory concentration (IC50) came out at 19 nM in the data set with NCI-H524 [2] and 757 nM in the data set with NCI-H524 [4].
As for `COc1cc2cc(c1Cl)N(C)C(=O)C[C@H](OC(=O)[C@H](C)N(C)C(=O)CCSSCCNC(=O)[C@@H](NC(=O)[C@@H]1CSSC[C@H](NC(=O)[C@H](N)Cc3ccccc3)C(=O)N[C@@H](Cc3ccc(O)cc3)C(=O)N[C@H](Cc3c[nH]c4ccccc34)C(=O)N[C@@H](CCCCN)C(=O)N[C@@H]([C@@H](C)O)C(=O)N1)[C@@H](C)O)[C@@]1(C)O[C@H]1[C@H](C)[C@@H]1C[C@@](O)(NC(=O)O1)[C@H](OC)/C=C/C=C(\C)C2`, in data set [1], the Drug uptake result is given as “Active”. For the same compound, the IC50 was found to be 44 nM with NCI-H524 [2] and 528 nM with NCI-H524 [4].
Turning to `COc1cc2cc(c1Cl)N(C)C(=O)C[C@H](OC(=O)[C@H](C)N(C)C(=O)CCSSCCNC(=O)[C@@H]1CSSC[C@H](NC(=O)[C@H](N)Cc3ccccc3)C(=O)N[C@@H](Cc3ccc(O)cc3)C(=O)N[C@H](Cc3c[nH]c4ccccc34)C(=O)N[C@@H](CCCCN)C(=O)N[C@@H]([C@@H](C)O)C(=O)N1)[C@@]1(C)O[C@H]1[C@H](C)[C@@H]1C[C@@](O)(NC(=O)O1)[C@H](OC)/C=C/C=C(\C)C2`, the IC50 in the data set with NCI-H524 [2] came to 10 nM; in the data set with NCI-H524 [4], 692 nM. In addition, the affinity in data set [3] corresponds to a Ki of 0.061 nM.
For `CC[C@H](C)[C@@H]([C@@H](CC(=O)N1CCC[C@H]1[C@H](OC)[C@@H](C)C(=O)N[C@H](C)[C@@H](O)c1ccccc1)OC)N(C)C(=O)[C@@H](NC(=O)[C@H](C(C)C)N(C)C(=O)OCCSSCCCN[C@H](Cc1ccccc1)C(=O)N[C@H]1CSSC[C@@H](C(=O)N[C@H](CO)[C@@H](C)O)NC(=O)[C@H]([C@@H](C)O)NC(=O)[C@H](CCCCN)NC(=O)[C@@H](Cc2c[nH]c3ccccc23)NC(=O)[C@H](Cc2ccccc2)NC1=O)C(C)C`, the IC50 was 1470 nM in the data set on NCI-H524 [2] and 560 nM with NCI-H524 [4]. This compound also came in with a Ki in data set [3] of 0.26 nM.
The like results for `CC[C@H](C)[C@@H]([C@@H](CC(=O)N1CCC[C@H]1[C@H](OC)[C@@H](C)C(=O)N[C@H](C)[C@@H](O)c1ccccc1)OC)N(C)C(=O)[C@@H](NC(=O)[C@H](C(C)C)N(C)C(=O)OCCSSC[C@H](NC(=O)[C@@H]1CSSC[C@H](NC(=O)[C@H](N)Cc2ccccc2)C(=O)N[C@@H](Cc2ccc(O)cc2)C(=O)N[C@H](Cc2c[nH]c3ccccc23)C(=O)N[C@@H](CCCCN)C(=O)N[C@@H]([C@@H](C)O)C(=O)N1)C(N)=O)C(C)C` were, in that order, 1260 nM, 1430 nM and 0.18 nM.
The like results for `COc1cc2cc(c1Cl)N(C)C(=O)C[C@H](OC(=O)[C@H](C)N(C)C(=O)CCSSCCC(=O)NCCCC[C@H]1C(=O)N[C@@H](Cc3ccc(O)cc3)C(=O)N[C@H](Cc3c[nH]c4ccccc34)C(=O)N[C@@H](CCCCN)C(=O)N[C@@H]([C@@H](C)O)C(=O)N[C@@H](Cc3ccccc3)C(=O)N1C)[C@@]1(C)O[C@H]1[C@H](C)[C@@H]1C[C@@](O)(NC(=O)O1)[C@H](OC)/C=C/C=C(\C)C2` were, in that order, 60 nM, 865 nM and 0.1 nM.
The like results for `COc1cc2cc(c1Cl)N(C)C(=O)C[C@H](OC(=O)[C@H](C)N(C)C(=O)CCSSC[C@H](NC(=O)[C@@H]1CSSC[C@H](NC(=O)[C@H](N)Cc3ccccc3)C(=O)N[C@@H](Cc3ccc(O)cc3)C(=O)N[C@H](Cc3c[nH]c4ccccc34)C(=O)N[C@@H](CCCCN)C(=O)N[C@@H]([C@@H](C)O)C(=O)N1)C(=O)O)[C@@]1(C)O[C@H]1[C@H](C)[C@@H]1C[C@@](O)(NC(=O)O1)[C@H](OC)/C=C/C=C(\C)C2` were, in that order, 183 nM, 1600 nM and 0.013 nM.
As for `COc1cc2cc(c1Cl)N(C)C(=O)C[C@H](OC(=O)[C@H](C)N(C)C(=O)CCSC1CC(=O)N(CC(=O)NC[C@H](NC(=O)[C@@H]3CSSC[C@H](NC(=O)[C@H](N)Cc4ccccc4)C(=O)N[C@@H](Cc4ccc(O)cc4)C(=O)N[C@H](Cc4c[nH]c5ccccc45)C(=O)N[C@@H](CCCCN)C(=O)N[C@@H]([C@@H](C)O)C(=O)N3)C(N)=O)C1=O)[C@@]1(C)O[C@H]1[C@H](C)[C@@H]1C[C@@](O)(NC(=O)O1)[C@H](OC)/C=C/C=C(\C)C2` (stereo partly drawn), the values for the IC50 with NCI-H524 [2] and in the data set with NCI-H524 [4] were 91 nM and 2520 nM, respectively. The same compound registered a Ki in data set [3] of 0.14 nM.
In the case of `CO[C@H]1C(=O)[C@]2(C)[C@@H](OC)C[C@H]3OC[C@@]3(OC(C)=O)[C@H]2[C@H](OC(=O)c2ccccc2)[C@]2(O)C[C@H](OC(=O)[C@H](O)[C@@H](NC(=O)OC(C)(C)C)c3ccccc3)C(C)=C1C2(C)C` [CABAZITAXEL], the IC50 with NCI-H524 [2] is 0.26 nM.
Consider `COc1cc2cc(c1Cl)N(C)C(=O)C[C@H](OC(=O)[C@H](C)N(C)C(=O)CCSSC[C@@H](CO)NC(=O)[C@@H]1CSSC[C@H](NC(=O)[C@H](N)Cc3ccccc3)C(=O)N[C@@H](Cc3ccc(O)cc3)C(=O)N[C@H](Cc3c[nH]c4ccccc34)C(=O)N[C@@H](CCCCN)C(=O)N[C@@H]([C@@H](C)O)C(=O)N1)[C@@]1(C)O[C@H]1[C@H](C)[C@@H]1C[C@@](O)(NC(=O)O1)[C@H](OC)/C=C/C=C(\C)C2`, for which the IC50 in the data set with NCI-H524 [2] amounted to 42 nM; in the data set on NCI-H524 [4] it was 1390 nM. Besides, affinity in data set [3] was put at a Ki of 0.018 nM.
In turn, `COc1cc2cc(c1Cl)N(C)C(=O)C[C@H](OC(=O)[C@H](C)N(C)C(=O)CCS)[C@@]1(C)O[C@H]1[C@H](C)[C@@H]1C[C@@](O)(NC(=O)O1)[C@H](OC)/C=C/C=C(\C)C2` returned an IC50 in the data set with NCI-H524 [2] of 11 nM.
